In ChEMBL document CHEMBL1146358, “ANN-QSAR model for selection of anticancer leads from structurally heterogeneous series of compounds” (Eur J Med Chem, 2007):
≈ marks a conversion by molar mass, not a printed value.

Tests used:
Type in all cases: functional, cell-based
[1] = Growth inhibition of mouse L1210/0 cells
In short: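 Cells grown with test compound for 48 h at 37 C in humidified CO2-controlled atmosphere; cells counted by Coulter counter at end of incubation; IC50 = concentration reducing number of living cells by 50%.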

[2] = Growth inhibition of human CEM/0 cells; conditions: CCRF-CEM
In short: (§1)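 Cells grown with test compound for 72 h at 37 C in humidified CO2-controlled atmosphere; cells counted by Coulter counter at end of incubation; IC50 = concentration reducing number of living cells by 50%.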

[3] = Growth inhibition of human Molt4/C8 cells; conditions: MOLT-4; in short: as §1

| SMILES | IC50 [1] [µg/mL] | IC50 [2] [µg/mL] | IC50 [3] [µg/mL] |
| --- | --- | --- | --- |
| Cc1cn(C2CCCC2)c(=O)[nH]c1=O | 85.2 (≈ 439 µM) | 138 (≈ 710 µM) | 98.8 (≈ 509 µM) |
| O=c1[nH]c(=O)n(C2CCCC2)cc1Cl | 103 (≈ 480 µM) | 82 (≈ 382 µM) | 81.3 (≈ 379 µM) |
| O=c1[nH]c(=O)n(C2CCCC2)cc1I | 98.8 (≈ 323 µM) | 60.9 (≈ 199 µM) | 53.2 (≈ 174 µM) |
| O=c1[nH]c(=O)n(C2CCCC2)cc1F | 35.1 (≈ 177 µM) | 66 (≈ 333 µM) | 78.1 (≈ 394 µM) |
| O=c1ccn(C2CCCC2)c(=O)[nH]1 | 66.3 (≈ 368 µM) | 80 (≈ 444 µM) | 108 (≈ 599 µM) |
| O=c1[nH]c(=O)n(C2CCCC2)cc1Br | 50.3 (≈ 194 µM) | 37.1 (≈ 143 µM) | 97.2 (≈ 375 µM) |
